Columns and labels:
[1] = Hydrogen-deuterium exchange MS; format: physicochemical; conditions: 3:7 D2O:acetonitrile, MALDI-TOF MS (Figure S13); for Hydrogen-deuterium exchange, deuteration within 1 min: 1 min timescale
Outline: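 Purified peptide was dried under vacuum and redissolved in 3:7 D2O:acetonitrile. At set time points over 24 h, aliquots were quenched by spotting onto the MALDI target with saturated sinapinic acid in 3:7 D2O:acetonitrile + 0.1% formic acid (pH = 2). Deuterium uptake was read by MALDI-TOF MS.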

[2] = Solubility in water; format: physicochemical; conditions: purified peptide

Substance	Hydrogen-deuterium exchange, deuteration within 1 min [1]	Hydrogen-deuterium exchange, deuteration within 24 h [1]	solubility in water [2]
mycetolassin-15	only a fraction of the exchangeable protons were deuterated	not fully deuterated	> 20 mg/mL
mycetolassin-18	only a fraction of the exchangeable protons were deuterated	not fully deuterated	> 20 mg/mL

Reference: article PMC10947786 (ACS synthetic biology, 2024)
